From publication PMC8214312 (Journal of medicinal chemistry, 2021)
Values joined by “and” are separate entries in the source; they are usually repeats but may differ in a detail not shown here. Equal entries are not always repeated. Each block holds one molecule with its values, some of them ahead of it.

Key:
[1] = tested on: FAP-positive cell lines (NCIH2228, U87, and SKMEL24); experiment: In vitro fluorescence binding of QCP01 to FAP-positive cell lines; format: cell-based, human; conditions: 1 h incubation, range 50-0.78 nM
[2] = tested on: FAP-negative cell lines (PC3, NCIH226, and HCT116); experiment: In vitro fluorescence binding of QCP01 to FAP-negative cell lines; format: cell-based, human; conditions: any of the concentrations tested (50-0.78 nM)
[3] = tested on: U87 and PC3 tumor xenografts; experiment: NIRF imaging of QCP01 in tumor-bearing mice; format: in vivo, NOD/SCID mice
DPP-IV = conditions: read-out: IC50 DPP-IV; cited from earlier work
[4] = tested on: FAP-positive cell lines (U87, NCIH228, and SKMEL24); conditions: inhibitor 10^-10 to 10^-4 M, then 25 nM QCP01 for 1 h at 37 °C
FAP = conditions: read-out: IC50 FAP; cited from earlier work
FAP-positive U87 cells = experiment: Cellular uptake of [111In]QCP02 in U87 cells; format: cell-based, human; conditions: 0.037 MBq, 30 min at 37 °C
FAP-negative PC3 cells = experiment: Cellular uptake of [111In]QCP02 in PC3 cells; format: cell-based, human; conditions: 0.037 MBq, 30 min at 37 °C
[5] = tested on: FAP-positive U87 xenograft; experiment: Ex vivo biodistribution of [111In]QCP02, U87 xenograft; set-up: species or system NOD/SCID mice
In short: (§1)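 Male NOD/SCID mice (6–8 weeks) carried subcutaneous xenografts of 1 million U87 cells (left upper flank) and PC3 cells (right upper flank) in HBSS, used at 100–300 mm3. Radioligand was given as 0.37 MBq in 200 μL saline (<10% ethanol) via the tail vein. Groups (n = 4) were killed by CO2 at 5 min, 30 min, 1, 3, 6, 10 and 28 h. Weighed tissues were gamma-counted, decay-corrected against a standard dilution of the dose, and expressed as %ID/g.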

[6] = tested on: FAP-negative PC3 xenograft; experiment: Ex vivo biodistribution of [111In]QCP02, PC3 xenograft; set-up: species or system NOD/SCID mice
In short: as §1

[7] = tested on: U87 and PC3 tumor xenografts; experiment: SPECT-CT imaging of [111In]QCP02 in tumor-bearing mice; format: in vivo, NOD/SCID mice
[8] = 1 h post injection, 0.37 MBq via tail vein

- NIRF uptake in normal tissues ([3]; 5 nmol QCP01 via tail vein, 30 min after injection): mild degree (moderate in the kidney)
- NIRF uptake in PC3 tumors ([3]; 5 nmol QCP01 via tail vein, 30 min until 5 h, washout at 24 h): mild uptake
- ex vivo NIRF uptake of excised U87 tumor versus PC3 tumor ([3]; 5, 24, and 48 h after injection): higher QCP01 uptake than the PC3 tumor
SMILES: CC1(C)C(/C=C/C2=C(Oc3ccc(S(=O)(=O)O)cc3)C(=C/C=C3/N(CCCCS(=O)(=O)O)c4ccc(S(=O)(=O)O)cc4C3(C)C)/CCC2)=[N+](CCCCCC(=O)NCCCOc2ccc3nccc(C(=O)NCC(=O)N4CCC[C@H]4C#N)c3c2)c2ccc(S(=O)(=O)[O-])cc21 [QCP01]
- concentration at which binding was saturated [1]: 50 nM
- lowest concentration at which QCP01 binding was observed [1]: 1.56 nM
- binding in FAP-negative cell lines [2]: no specific binding
- NIRF uptake in U87 xenografts over time ([3]; 5 nmol QCP01 via tail vein, imaging 0.5-48 h): persisted up to 5 h after injection, with washout after 24 h

SMILES: CC(C)[C@H](N)C(=O)N1CCC[C@H]1B(O)O [Val-boroPro]
- IC50 (DPP-IV): 0.022 ± 0.001 µM

SMILES: N[C@@H](CC(=O)N1CCn2c(nnc2C(F)(F)F)C1)Cc1cc(F)c(F)cc1F [sitagliptin]
- effect of pretreatment on QCP01 binding (fluorescence signal) [4]: not inhibited
- IC50 (FAP): > 100 µM

SMILES: N#C[C@@H]1CCCN1C(=O)CNC(=O)c1ccnc2ccc(OCCCNC(=O)CCC(C(=O)O)N3CCN(CC(=O)[O-])CCN(CC(=O)[O-])CCN(CC(=O)[O-])CC3)cc12.[111In+3] (stereo partly drawn) [[^111In]QCP02, [^111In]2,2′,2″-(10-(1-Carboxy-4-((3-((4-((2-((S)-2-cyanopyrrolidin-1-yl)-2-oxoethyl)carbamoyl)quinolin-6-yl)oxy)propyl)amino)-4-oxobutyl)-1,4,7,10-tetraazacyclododecane-1,4,7-triyl)triacetate]
- binding of the incubated dose (FAP-positive U87 cells): over 30%
- binding of the incubated dose (FAP-negative PC3 cells): 0.01%
- uptake in U87 tumor ([5]; 5 min post injection): over 10 % ID/g
- uptake in U87 tumor (peak) ([5]; 30 min post injection): 18.2 % ID/g and 18.16 ± 11.67 % ID/g
- uptake in U87 xenograft [5, 8]: 16.09 ± 4.17 % ID/g
- uptake in U87 xenografts, blocked ([5]; 6 h post injection, co-injection of non-radioactive QCP02 (50 μg per mouse)): 0.55 ± 0.23 % ID/g
- uptake in U87 xenograft relative to PC3 xenograft ([5]; all time points): 3–4 fold
- time by which washout of radiotracer in U87 tumors was observed ([5]; post injection): ≤ 28 h
- uptake in PC3 xenograft [6, 8]: 4.12 ± 0.36 % ID/g
- uptake in PC3 tumor ([6]; all time points): less than 5 % ID/g
- retention of uptake in U87 xenografts on SPECT-CT ([7]; 7.4 MBq via tail vein, uptake seen as early as 1 h post injection): up to 10 h
- uptake in PC3 xenografts on SPECT-CT ([7]; all imaging time points (1, 3, 6, 10, 28 h)): low uptake
